The first assay deals with NCI-H358. The assay can be described thus: Antiproliferative activity against human NCI-H358 cells incubated for 96 hrs by MTT assay. It is filed as functional, cell-based. As to conditions: Homo sapiens, NCI-H358, 96 h; read-out: EC50. A digest of the protocol:
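H358 cells at 5,000/well, grown overnight, treated with serially diluted peptide (0–40 μM) in 10% FBS medium for 96 h at 37 °C. MTT added for 4 h, formazan solubilized overnight in SDS-HCl, absorbance read at 570 nm.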
For orientation: Tetrazolium dyes change colour on reduction, which living cells bring about.
With `CCCC[C@H](NC(=O)CNC(=O)C[C@H](CCC)NC(=O)[C@@H]1CNC(=O)c2cc3cc(c2)C(=O)N[C@H](Cc2ccc4ccccc4c2)C(=O)N[C@@H](CO)C(=O)N[C@@H](CCC(N)=O)C(=O)N[C@H](Cc2ccc4ccccc4c2)C(=O)N[C@@H](c2ccccc2)C(=O)N[C@@H](CCCCNC3=O)C(=O)N[C@H](Cc2ccccc2)C(=O)N[C@@H](C)C(=O)N[C@H](CCCNC(=N)N)C(=O)N[C@@H](CCCNC(=N)N)C(=O)N1)C(=O)N[C@H](CCCNC(=N)N)C(N)=O`, the EC50 (usually the midpoint of the concentration-response curve) was 24 µM.
As to `C[C@@H]1NC(=O)[C@@H](Cc2ccccc2)NC(=O)[C@@H]2CCCCNC(=O)c3cc(cc(c3)C(=O)N[C@H](Cc3ccc4ccccc4c3)C(=O)N[C@@H](CO)C(=O)N[C@@H](CCC(N)=O)C(=O)N[C@H](Cc3ccc4ccccc4c3)C(=O)N[C@@H](c3ccccc3)C(=O)N2)C(=O)NC[C@@H](C(=O)N[C@@H](CCN)CC(=O)N[C@H](CCCNC(=N)N)C(=O)N[C@@H](Cc2ccc(F)cc2)C(=O)N[C@H](C)C(=O)N[C@@H](CCCCN)C(N)=O)NC(=O)[C@H](CCCNC(=N)N)NC(=O)[C@@H](CCCNC(=N)N)NC1=O`, the EC50 came to 17 µM.

Staying with this assay, now noted: nci-h358.
With `CC(C)C[C@@H](NC(=O)[C@H](CCC(N)=O)NC(=O)CNC(=O)[C@@H]1CNC(=O)c2cc3cc(c2)C(=O)N[C@H](Cc2ccc4ccccc4c2)C(=O)N[C@@H](CO)C(=O)N[C@@H](CCC(N)=O)C(=O)N[C@H](Cc2ccc4ccccc4c2)C(=O)N[C@@H](c2ccccc2)C(=O)N[C@@H](CCCCNC3=O)C(=O)N[C@H](Cc2ccccc2)C(=O)N[C@@H](C)C(=O)N[C@H](CCCNC(=N)N)C(=O)N[C@@H](CCCNC(=N)N)C(=O)N1)C(=O)N[C@H](CCCNC(=N)N)C(=O)N[C@@H](CCCCN)C(N)=O`, the EC50 result is listed as “Not Active”.
As for `CC(C)[C@@H](NC(=O)C[C@H](CCN)NC(=O)[C@@H]1CNC(=O)c2cc3cc(c2)C(=O)N[C@H](Cc2ccc4ccccc4c2)C(=O)N[C@@H](CO)C(=O)N[C@@H](CCC(N)=O)C(=O)N[C@H](Cc2ccc4ccccc4c2)C(=O)N[C@@H](c2ccccc2)C(=O)N[C@@H](CCCCNC3=O)C(=O)N[C@H](Cc2ccccc2)C(=O)N[C@@H](C)C(=O)N[C@H](CCCNC(=N)N)C(=O)N[C@@H](CCCNC(=N)N)C(=O)N1)C(=O)N[C@H](C)CC(=O)N[C@H](Cc1c[nH]c2ccccc12)C(=O)NCCC(N)=O`, the EC50 result is listed as “Not Active”.
Still for that read-out and setting: then `C[C@@H]1NC(=O)[C@@H](Cc2ccccc2)NC(=O)[C@@H]2CCCCNC(=O)c3cc(cc(c3)C(=O)N[C@H](Cc3ccc4ccccc4c3)C(=O)N[C@@H](CO)C(=O)N[C@@H](CCC(N)=O)C(=O)N[C@H](Cc3ccc4ccccc4c3)C(=O)N[C@@H](c3ccccc3)C(=O)N2)C(=O)NC[C@@H](C(=O)N[C@@H](CCN)CC(=O)N[C@H](CC(N)=O)C(=O)N[C@H](Cc2ccc(O)cc2)C(=O)N[C@@H](C(N)=O)[C@H](C)O)NC(=O)[C@H](CCCNC(=N)N)NC(=O)[C@@H](CCCNC(=N)N)NC1=O`, with “Not Active”; and `C[C@@H]1NC(=O)[C@@H](Cc2ccccc2)NC(=O)[C@@H]2CCCCNC(=O)c3cc(cc(c3)C(=O)N[C@H](Cc3ccc4ccccc4c3)C(=O)N[C@@H](CO)C(=O)N[C@@H](CCC(N)=O)C(=O)N[C@H](Cc3ccc4ccccc4c3)C(=O)N[C@@H](c3ccccc3)C(=O)N2)C(=O)NC[C@@H](C(=O)N[C@@H](CCC(=O)O)C(=O)N[C@@H](Cc2cnc[nH]2)C(=O)N2CCC[C@@H]2C(=O)N[C@H](Cc2ccc(O)cc2)C(=O)N[C@@H](CCCCN)C(N)=O)NC(=O)[C@H](CCCNC(=N)N)NC(=O)[C@@H](CCCNC(=N)N)NC1=O`, with “Not Active”.

The record behind these values is ChEMBL document CHEMBL4842360, “Discovery of a Bicyclic Peptidyl Pan-Ras Inhibitor” (J Med Chem, 2021).
